# Screening data deposited in PubChem by several laboratories.
# Sampled rows, rich in hits. Any-hit rate of the full collection: about 4.3%.
# STAT1 act: STAT1 signaling activation; NIH 3T3 STAT1-luciferase reporter, IFN-gamma, luminescence; 100% = IFN-gamma alone, no compound; activation (% of control), % at 5.5 µM; 2.6% of 200,000 active;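 active means activation above the screen-wide mean activation plus 3 SD, cut at about 130% in these data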
# NF-kB expr up: compounds increasing NF-kB expression in human neuronal cells; NF-kB reporter expression; stronger effect = higher value; fold change at 12.5 µM; AID 1239; 1.6% of 190,000 active; in the data active means fold change above about 3.3
# APP 5'UTR act: APP 5'UTR luciferase reporter activation. 1% of 190,000 active. SH-SY5Y APP 5'UTR luciferase reporter, luminescence; zero percent = DMSO vehicle wells. activation, % at 2 µM;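 active means activation above a set limit, based on mean plus 3 SD of controls, cut at about 140% in these data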
# FLuc inhib CS: counter-screen for luciferase assay inhibitors: firefly luciferase inhibition. P08659. ATPLite firefly luciferase biochemical luminescence, 10 min. inhibition, % at 10 µM. 1.5% of 200,000 active;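 active means inhibition above about 50% when tested at 10 µM, limit read from the data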
# Target sequence (P08659 whole entry, looked up): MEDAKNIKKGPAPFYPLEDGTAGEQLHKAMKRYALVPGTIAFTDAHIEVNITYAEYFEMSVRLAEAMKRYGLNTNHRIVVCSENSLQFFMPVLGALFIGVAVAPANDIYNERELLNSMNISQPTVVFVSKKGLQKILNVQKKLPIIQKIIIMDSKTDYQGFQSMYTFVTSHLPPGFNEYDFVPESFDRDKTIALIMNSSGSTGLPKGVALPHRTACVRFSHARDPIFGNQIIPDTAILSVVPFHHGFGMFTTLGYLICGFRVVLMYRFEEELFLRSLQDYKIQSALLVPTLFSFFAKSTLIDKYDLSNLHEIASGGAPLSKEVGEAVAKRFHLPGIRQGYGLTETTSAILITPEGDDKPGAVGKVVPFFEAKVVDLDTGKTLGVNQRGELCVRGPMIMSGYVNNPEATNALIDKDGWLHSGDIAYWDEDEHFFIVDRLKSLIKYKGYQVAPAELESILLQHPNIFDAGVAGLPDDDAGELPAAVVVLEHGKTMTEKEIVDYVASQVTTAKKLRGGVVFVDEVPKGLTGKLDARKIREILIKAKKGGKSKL
# sdo1 growth: restores growth of sdo1-depleted yeast; S. cerevisiae sdo1-depleted JHY4D growth rescue, OD600 30 h; stronger effect = higher value; pdr5 snq2 efflux-pump mutant strain; z-score at 10 µM; 0.21% of 140,000 active; AID 817;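 active means z-score above 3 at both the 24 hr and the 30 hr optical density reads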
# FLuc act counter: affects firefly luciferase, flagging false hits in luciferase stimulation screens; ATPlite luciferase biochemical, luminescence, 10 min; 0 = ATP-free wells, 1 = DMSO control; activation factor at 10 µM; 200,000 tested, under 10 active; AID 1027;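 active means luciferase activation factor, scaled between plate controls, of at least 2 with compound at 10 µM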
#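 Assay system – cell-free luciferase reagent · Medium – PBS-based ATP solution · Dosing – test compounds dosed from 2 mM stocks in 100% DMSO · Timing – 10 min, room temperature · Technique – light output (luminescence) · Measure – luminescence gain marking luciferase activators · Controls – No-ATP low control, compound-free enzyme-plus-ATP high control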
# A number is an active result; i = inactive; nt = not tested or not shown.
SMILES,STAT1 act,NF-kB expr up,APP 5'UTR act,FLuc inhib CS,sdo1 growth,FLuc act counter
COc1ccc(OC)c(CC(NC(C)=O)C(=O)NC2CCN(c3cc(C)nc4ncnn34)CC2)c1 (configuration not stated),i,i,i,i,nt,i
O=S(=O)(c1cccc(-c2n[nH]c(=S)n2C2CCCC2)c1)N1CCOCC1,i,i,i,i,nt,i
COc1ccc(C2=[N+](C)CCn3cccc32)c(OC)c1,i,i,i,i,i,i
CNC(=O)COC(=O)c1cc(F)c(F)cc1Cl,i,i,i,i,i,i
CCOc1ccc(Br)cc1S(=O)(=O)Nc1nc(CN2CCOCC2)nc2sc(C)c(C)c12,i,i,i,i,i,i
CCCn1nnc2ccccc2c1=O,i,i,i,i,i,i
COC(=O)CC(N)c1ccc(OC)c2ccccc12 (configuration not stated),i,i,i,i,i,i
CN1CCS/C1=C/C=C1\SC(=S)N(CC(=O)O)C1=O,i,i,i,i,nt,i
COc1ccc(-c2cc3nnc(-c4ccccc4)nc3s2)cc1,135,i,i,i,i,i
S=C(NCCc1ccccc1)Nc1ccc(Cl)cc1,i,i,i,i,i,i
Nc1nc(Br)c2c(F)cccc2c1-c1ccccc1,i,i,i,i,i,i
Cc1ccc(S(=O)(=O)Nc2cccc3ncccc23)s1,187.3,i,i,i,i,i
CCc1ccccc1NC(=O)COc1ccc2oc(-c3ccc(OC)cc3)cc(=O)c2c1,i,i,i,i,i,i
COc1cccc(NC(=S)NN=C2CCCCCC2)c1,i,3.33,i,i,nt,i
O=C(NC1C(=O)NNC1c1ccccc1)c1ccc(F)cc1 (configuration not stated),129,i,i,i,i,i
COc1ccc(N/C=C\C(=O)c2ccc(C)cc2)cc1OC,142.6,i,i,i,nt,i
CCc1ccc(CNC(=O)C2CCN(S(=O)(=O)N3CCC4(CC3)OCCO4)CC2)cc1,i,i,i,i,nt,i
COc1ccc(CNCc2cn(-c3cccc(F)c3)nc2-c2ccc(C)o2)cc1,i,i,i,i,nt,i
CCOC(=O)Cc1csc(NC(=S)NC(=O)c2ccccc2)n1,i,i,i,i,i,i
Cc1ccc(C(=O)c2ccc(C)cc2)cc1,i,i,i,i,nt,i
S=c1[nH]ncn1/N=C/c1ccc(N2CCOCC2)cc1,i,i,nt,86.7,i,i
O=C(NCc1ccccc1)c1cccc(COc2ccc3c(c2)CCC3)c1,i,i,i,i,i,i
O=C(CSc1ccc(-c2ccc(Cl)cc2)nn1)Nc1ccc2c(c1)OCCO2,i,i,i,i,i,i
O=c1[nH][nH]cc1C=Nc1ccc(Cl)cc1Cl,i,i,i,i,nt,i
O=C(c1ccco1)N1CCN(C(=O)c2ccc(COc3ccc4c(c3)CCC4)o2)CC1,132,i,i,i,i,i
SMILES,STAT1 act,NF-kB expr up,APP 5'UTR act,FLuc inhib CS,sdo1 growth,FLuc act counter
COc1ccccc1N=c1sc2ccccc2n1C,i,i,i,i,i,i
Cc1occc1C(=O)N/N=C/c1c[nH]c2ccccc12,132,i,143,i,i,i
Cc1ccc(S(=O)(=O)/N=C(/NC(=S)Nc2ccccc2)c2ccccc2)cc1,150,6,144,i,i,i
CC(/C=N/NC(=O)c1nn(C)c(C)c1Br)=C\c1ccccc1,131.9,i,i,79.9,i,i
CCOC(=O)c1sc(NC(=O)c2ccco2)nc1C,nt,i,nt,i,i,i
N/C(=N\OC(=O)c1ccc([N+](=O)[O-])cc1)c1cccnc1,i,i,i,94,i,i
Cc1ccccc1SCCNC(=O)c1ccccc1Br,i,i,i,i,nt,i
O=C(Nc1ccc(Cl)c(Cl)c1)Nc1ccccc1C(=O)O,140,7.7,215,67,nt,i
CCN=c1scc(C)n1/N=C/c1ccsc1,150,3.6,i,i,i,i
Cc1ccc(N2C(=O)c3ccc(N)cc3C2=O)cc1,149,3.5,i,i,i,i
O=[N+]([O-])c1ccc(-c2nnc(CNC3CCCC3)o2)cc1,i,i,i,i,nt,i
COc1cccc(C(=O)NCCCn2ccnc2)c1,i,i,i,i,nt,i
CCOC(=O)c1ccc2c(c1)nc(SCc1cn3ccsc3n1)n2CC,i,i,i,i,i,i
CCN(CC)C(=O)COc1ccc(/C=C(\C#N)S(=O)(=O)c2ccccc2)cc1OC,i,i,i,i,nt,i
CN(C)S(=O)(=O)c1cccc(C(=O)NCCc2ccccc2)c1,134,i,156,i,i,i
CCOC(=O)c1nc2ccccc2nc1C,i,i,i,i,i,i
COc1ccc2c(c1)Cc1sc(NC(=O)c3cccs3)nc1-2,149.3,i,i,i,i,i
Cc1ccc(C)c(NC(=O)c2ccc3ccccc3n2)c1,i,8.5,i,56,i,i
COC(=O)c1ccc2nc(NC(=O)C(C)C)sc2c1,134.4,6,i,60.4,nt,i
CCCOc1c(Br)cc(C2C3=C(CCCC3=O)N(C)C3=C2C(=O)CCC3)cc1OC,i,i,i,i,i,i
O=[N+]([O-])c1cccnc1NCCNc1ncc(C(F)(F)F)cc1Cl,137,i,i,i,i,i
O=C(NC1C(=O)NNC1c1ccc(Cl)cc1)c1ccc(F)cc1 (configuration not stated),i,i,i,i,nt,i
O=C(CCc1nnc(-c2ccsc2)o1)N1CCc2c(Cl)cccc2C1,129,i,i,i,nt,i
Cc1ccsc1/C=N/NC(=O)c1ccc(-n2cccc2)cc1,129,i,i,i,nt,i
Fc1ccc(Nc2ccnc(Nc3ccc(F)cc3)n2)cc1,137.3,i,i,i,i,i
SMILES,STAT1 act,NF-kB expr up,APP 5'UTR act,FLuc inhib CS,sdo1 growth,FLuc act counter
Cc1cccn2cc(-c3cccc(NC(=O)c4cccs4)c3)nc12,131,i,i,i,nt,i
Nc1nnc(-c2cc3ccccc3oc2=O)s1,131,i,i,i,i,i
O=C(O)c1cccnc1Nc1ccc(Cl)cc1,143,i,i,i,nt,i
Fc1ccccc1-c1nc2ccccc2[nH]1,134,i,i,55,nt,i
NC(=O)c1c(NC(=S)Nc2ccc(F)cc2)sc2c1CCCC2,i,i,i,i,nt,i
COc1cccc(/C=N/n2c(N)nc3ccccc32)c1OC,i,i,i,i,i,i
CN(C)CC1CCCCC1C1(O)c2ccccc2CSc2sccc21 (configuration not stated),i,i,i,i,i,i
CN(C)C=NC(=O)c1cc(C(=O)c2ccc(C(C)(C)C)cc2)c[nH]1,140.9,i,171.1,i,nt,i
CC(=O)NCc1ccc(C(=O)CCl)s1,i,4,i,i,nt,i
